Test results from ChEMBL document CHEMBL2417469, “Synthesis of novel analogs of 2-pyrazoline obtained from [(7-chloroquinolin-4-yl)amino]chalcones and hydrazine as potential antitumor and antimalarial agents” (Eur J Med Chem, 2013).

Assays:
Assay type in all cases: functional
Plasmodium falciparum = test: Antimalarial activity against Plasmodium falciparum NF54 infected in human serum at 20 ug/ml after 48 hrs by fluorometric method
Procedure, shortened: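 Asynchronous P. falciparum NF54 at 1.5–2% parasitemia, 5% hematocrit in RPMI with 10% human serum, exposed 48 h at 37 °C under 90% N2/5% CO2/5% O2 at the stated concentration; parasite DNA stained with ethidium bromide after proteinase K lysis; viability % = (Flu treated − medium)/(Flu untreated − medium) ×100; triplicate.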

T47D = test: Cytotoxicity against human T47D cells after 48 hrs by SRB assay
Procedure, shortened: (§1)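 NCI 60-cell screen. Cells grew 24 h (37 °C, 5% CO2) before compound was added. Compounds were in DMSO and diluted in medium with gentamicin, then tested at five levels (100, 10, 1.0, 0.1, 0.01 µM) with 48 h continuous exposure. Adherent cells were fixed with TCA (10% final) and stained with 0.4% SRB, absorbance read at 515 nm. A time-zero plate was included. LC50 is the concentration giving 50% loss of protein relative to time zero.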

MCF7 = test: Cytotoxicity against human MCF7 cells after 48 hrs by SRB assay; details: MCF7, 48 h
Procedure, shortened: (§2)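 NCI 60-cell-line screen. Cells preincubated 24 h at 37 °C, 5% CO2; time-zero plates TCA-fixed. Compounds dissolved in DMSO and tested at five concentrations (100, 10, 1.0, 0.1, 0.01 µM) for 48 h continuous exposure. Adherent cells fixed with cold TCA (10% final), then SRB stained; absorbance at 515 nm. GI50, TGI and LC50 calculated from growth relative to time-zero and untreated controls.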

SN12C = test: Cytotoxicity against human SN12C cells after 48 hrs by SRB assay; procedure, shortened: as §2
ACHN = test: Cytotoxicity against human ACHN cells after 48 hrs by SRB assay; procedure, shortened: as §2
OVCAR-8 = test: Cytotoxicity against human OVCAR8 cells after 48 hrs by SRB assay; details: OVCAR-8, 48 h; procedure, shortened: as §2
OVCAR-5 = test: Cytotoxicity against human OVCAR5 cells after 48 hrs by SRB assay; details: OVCAR-5, 48 h; procedure, shortened: as §2
OVCAR-3 = test: Cytotoxicity against human OVCAR3 cells after 48 hrs by SRB assay; details: OVCAR-3, 48 h; procedure, shortened: as §2
SK-MEL-5 = test: Cytotoxicity against human SK-MEL-5 cells after 48 hrs by SRB assay; details: SK-MEL-5, 48 h; procedure, shortened: as §2
SK-MEL-28 = test: Cytotoxicity against human SK-MEL-28 cells after 48 hrs by SRB assay; details: SK-MEL-28, 48 h; procedure, shortened: as §2
SK-MEL-2 = test: Cytotoxicity against human SK-MEL-2 cells after 48 hrs by SRB assay; details: SK-MEL-2, 48 h; procedure, shortened: as §2
MDA-MB-435 = test: Cytotoxicity against human MDA-MB-435 cells after 48 hrs by SRB assay; details: MDA-MB-435, 48 h; procedure, shortened: as §2
SNB-19 = test: Cytotoxicity against human SNB19 cells after 48 hrs by SRB assay; details: SNB-19, 48 h; procedure, shortened: as §1
SF-268 = test: Cytotoxicity against human SF268 cells after 48 hrs by SRB assay; details: SF-268, 48 h; procedure, shortened: as §2
HCT-116 = test: Cytotoxicity against human HCT116 cells after 48 hrs by SRB assay; details: HCT-116, 48 h; procedure, shortened: as §2
HCC 2998 = test: Cytotoxicity against human HCC2998 cells after 48 hrs by SRB assay; details: HCC 2998, 48 h; procedure, shortened: as §2
NCI-H460 = test: Cytotoxicity against human NCI-H460 cells after 48 hrs by SRB assay; details: NCI-H460, 48 h; procedure, shortened: as §2
NCI-H322M = test: Cytotoxicity against human NCI-H322M cells after 48 hrs by SRB assay; procedure, shortened: as §2
NCI-H226 = test: Cytotoxicity against human NCI-H226 cells after 48 hrs by SRB assay; details: NCI-H226, 48 h; procedure, shortened: as §2
HOP-92 = test: Cytotoxicity against human HOP92 cells after 48 hrs by SRB assay; details: HOP-92, 48 h; procedure, shortened: as §2
HOP-62 = test: Cytotoxicity against human HOP62 cells after 48 hrs by SRB assay; details: HOP-62, 48 h; procedure, shortened: as §2
[1] = Cytotoxicity against human EKVX cells after 48 hrs by SRB assay; procedure, shortened: as §2
[2] = read-out: LC50 (the source's name)

With O=CN1N=C(c2ccc(Nc3ccnc4cc(Cl)ccc34)cc2)CC1c1ccc(Cl)cc1 (configuration not stated) the inhibition at 20 µg/mL (Plasmodium falciparum) was 1.1%, the GI50 (T47D) was 1.56 µM and the LC50 (concentration giving 50% cell kill relative to time zero) (T47D) was > 100 µM. The GI50 (MCF7) was 0.48 µM, the CC50 (MCF7; [2]) was > 100 µM and the GI50 (SN12C) was 0.98 µM. For the same compound, the LC50 (50% net cell kill relative to time zero) (SN12C) was > 100 µM, the GI50 (ACHN) was 1 µM and the CC50 (ACHN; [2]) was > 100 µM. For the same compound, the GI50 (OVCAR-8) was 3.22 µM, the LC50 (50% net cell kill) (OVCAR-8) was > 100 µM and the GI50 (OVCAR-5) was 6.46 µM. For the same compound, the LC50 (OVCAR-5) was > 100 µM, the GI50 (OVCAR-3) was 0.35 µM and the LC50 (OVCAR-3) was > 100 µM. For the same compound, the GI50 (SK-MEL-5) was 0.81 µM, the LC50 (concentration killing 50% of cells present at time zero) (SK-MEL-5) was > 100 µM and the GI50 (SK-MEL-28) was 0.76 µM. For the same compound, the CC50 (SK-MEL-28; [2]) was > 100 µM, the GI50 (SK-MEL-2) was 7.86 µM and the LC50 (SK-MEL-2) was > 100 µM. For the same compound, the GI50 (MDA-MB-435) was 0.2 µM, the LC50 (MDA-MB-435) was > 100 µM and the GI50 (SNB-19) was 1.92 µM. For the same compound, the LC50 (SNB-19) was > 100 µM, the GI50 (SF-268) was 0.85 µM and the LC50 (SF-268) was > 100 µM. For the same compound, the GI50 (HCT-116) was 0.5 µM, the LC50 (HCT-116) was > 100 µM and the GI50 (HCC 2998) was 1.61 µM. The LC50 (HCC 2998) was > 100 µM, the GI50 (NCI-H460) was 0.59 µM and the LC50 (NCI-H460) was > 100 µM. For the same compound, the GI50 (NCI-H322M) was > 100 µM, the LC50 (50% lethal concentration) (NCI-H322M) was > 100 µM and the GI50 (NCI-H226) was 4.66 µM. For the same compound, the LC50 (50% lethal concentration) (NCI-H226) was > 100 µM, the GI50 (HOP-92) was > 100 µM and the LC50 (concentration killing 50% of cells) (HOP-92) was > 100 µM. For the same compound, the GI50 (HOP-62) was 0.86 µM, the LC50 (50% lethal concentration) (HOP-62) was > 100 µM and the LC50 [1] was > 100 µM.
